Hits are enriched below; roughly 4.7% of the tested compounds scored in any of these assays.
RGS4 pot: RGS4 potentiators or activators, primary screen, cell-based, HEK293 M3R inducible RGS4, calcium flux; carbachol calcium flux Fluo4; active compounds read low; B-score at 10 µM; 310,000 compounds, 0.92% hits; AID 463111, 2010;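 active = B-score of the integrated calcium signal more than 4 SD below the library mean, with starting fluorescence not abnormally high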;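 also: negative B-score means reduced calcium response which marks RGS4 activation or potentiation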
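test system = M3R-expressing HEK293 line, RGS4 induced by doxycycline | probe or stimulus = carbachol at ECmax as muscarinic agonist stimulus | timing = dye loading 30 min 37 °C, buffer rest 30 min RT | signal = calcium dye Fluo4 fluorescence | evaluation = B score from integrated fluorescence ratio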
Cl transport mod: KCC2 cotransporter modulators, thallium flux, primary screen, cell-based, HEK293 KCC2, FluoZin-2 fluorescence, MLSMR; KCC2 cells, thallium flux FluoZin-2 fluorescence; B-score of Tl+ flux slope (higher = more flux/activation; lower = inhibition) at 10 µM; 190,000 compounds, 2.2% hits; AID 1456, 2008;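 active = thallium flux slope and its plate-corrected score both differing from the plate sample mean at a set confidence after two filtering rounds, in either direction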;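 also: slope of fluorescence scaled to starting intensity during 10 to 20 s after thallium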
MrgX1 PAM: positive allosteric modulators of MrgX1, primary screen, HEK293 cells, Fluo-4 calcium flux; Mas-related G-protein coupled receptor member X1 (Homo sapiens), Q96LB2; FDSS; active compounds read high; B-score at 10 µM; 310,000 compounds, 0.63% hits; AID 588675, 2011;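 active = plate-corrected calcium response at least 3 library SD above typical, normal starting fluorescence, not activating the receptor alone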;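 also: compound read alongside a low EC10 to EC30 dose of BAM8-22 agonist; peak minus trough fluorescence over baseline measured at the second addition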
MrgX1 antagonist: antagonists of human MrgX1 receptor, primary screen, HEK293 cells, Fluo-4 calcium flux; BAM8-22 antagonism; active compounds read low; B-score at 10 µM; 310,000 compounds, 1.3% hits; AID 588676, 2011;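 active = calcium-response B-score plate-corrected more than 3 library SD below zero, starting fluorescence within 5 deviations, no agonist response on first addition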;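 also: peak minus trough fluorescence over baseline after final BAM8-22 challenge near maximal dose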
RGS4 block: RGS4 inhibitors, primary screen, cell-based, HEK293 M3R inducible RGS4, calcium flux. Regulator of G-protein signaling 4 (Homo sapiens), P49798. Fluo-4 calcium flux; active compounds read high; triggered by carbachol at its EC20. B-score at 10 µM. 310,000 compounds, 0.45% hits. AID 463165, 2010;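 active = B-score, a plate-corrected calcium signal, over three deviations above library mean, with baseline fluorescence within five deviations of library mean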;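 also: RGS4 expression induced by doxycycline in cells with stable M3 receptor; B-score is computed from the integrated fluorescence ratio over baseline after carbachol; higher B-score means a larger calcium signal and so more RGS4 inhibition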
MrgX1 agonist: agonists of human MrgX1 receptor, primary screen, HEK293 cells, Fluo-4 calcium flux; 310,000 compounds, 0.44% hits; AID 588627, 2011; B-score at 10 µM; Fluo-4 calcium fluorescence, agonist mode; active compounds read high;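 active = calcium response B-score plate-corrected fluorescence ratio at least 3 library SD, with starting fluorescence B-score inside 5 SD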
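Test system: Stable human MrgX1 HEK293 cell line | Schedule: Overnight plating before 1 h dye loading | Read-out basis: Baseline-normalised fluorescence change ratio, B-scored | Detection: Kinetic calcium dye fluorescence, Fluo-4 NW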
* = called active by the depositor; i = inactive; / = not tested or not shown.

SMILES	RGS4 pot	Cl transport mod	MrgX1 PAM	MrgX1 antagonist	RGS4 block	MrgX1 agonist
CN(C)c1ccc(/C=N\NC(=S)SCN2C(=O)C3CCC(C)(C2=O)C3(C)C)cc1 (centres undefined)	/	6.4*	i	i	/	i
CCCCNC(=S)NNC(=O)C1=NN(c2cc(C)ccc2C)C(=O)CC1	i	/	i	i	i	i
O=C(COC(=O)c1ccccc1)NCC1CCCO1 (centres undefined)	i	/	i	i	i	i
Cc1cccc(-c2noc(Cc3ccccc3)n2)c1	i	0.28	i	-8.2*	i	i
CCCOC(=O)c1ccc(Oc2cn[nH]c2-c2ccc(OC)cc2O)cc1	-7.5*	/	i	i	i	i
Cc1cccc(NC(=O)CN2C(=O)S/C(=C\C(=O)Nc3ccc(Cl)cc3)C2=O)c1	i	1	i	-5.7*	i	i
Cc1cc(N=Nc2c(O)c3ccccc3[nH]c2=O)ccc1N=Nc1ccc(C(=O)N(C)C)cc1	-7.8*	-0.45	/	/	i	/
Cn1c(Cc2cccc3ccccc23)nnc1SCc1ccc([N+](=O)[O-])cc1	i	-2.9	i	-8.6*	i	i
Cc1cccc(C(=O)NC(=S)N2CCc3ccccc3C2)c1	i	125*	i	i	i	i
COc1ccc(N2CC(C(=O)N/N=C/c3cccs3)CC2=O)cc1 (centres undefined)	i	-0.46	i	-6.1*	i	i
N#Cc1ccccc1Oc1ccccc1C=O	i	-1.1	i	i	i	27*
CC(=O)c1cccc(NC(=O)CSc2nnnn2C2CCCC2)c1	i	/	/	/	i	/
O=C(O)c1ccccc1C(=O)c1ccc(Sc2ccc(Cl)cc2)c([N+](=O)[O-])c1	i	/	i	i	i	38*
O=C(O)CN1C(=O)C(=O)N(Cc2ccccc2F)C1=O	i	/	i	i	i	i
O=C(N/N=C/c1c(O)n(-c2ccc(Cl)cn2)c(=O)c2ccccc12)c1ccncc1	-9.6*	i	i	i	i	i
COC(=O)CCC(=O)c1ccc(OC)c(Cl)c1	i	/	i	i	i	i
COc1cc(C(CC(=O)Nc2ccccn2)N2Cc3ccccc3C2=O)cc(OC)c1OC (centres undefined)	i	/	i	i	i	i
NC(=O)CSc1oc(-c2ccco2)nc1S(=O)(=O)c1ccc(Br)cc1	i	/	i	i	i	i
C=CCn1c(=S)[nH]c2nc3c(cc2c1=O)CCCC3	i	126*	i	i	i	i
O=C(CN(C(=O)Cn1nnc(-c2cccs2)n1)c1ccc2c(c1)OCCO2)NCc1ccccc1	i	-3.1	i	i	i	i
Cc1nn(C)c(Oc2cccc(C(F)(F)F)c2)c1C=O	i	/	i	-5.9*	i	i
O=C(/C=C/c1ccccc1)c1cc(Br)ccc(=O)c1O	i	16*	11*	i	i	i
O=C(NCc1ccccn1)c1ccc(Cn2c(=S)[nH]c3ccc(Br)cc3c2=O)cc1	i	2	i	i	i	i
Cc1sc2nc(CN3CCOCC3)[nH]c(=S)c2c1C	i	73*	i	i	i	i
C=C1CC(C(=O)N/N=C/c2ccc(O)cc2)C1	i	/	i	-5.9*	i	i
SMILES	RGS4 pot	Cl transport mod	MrgX1 PAM	MrgX1 antagonist	RGS4 block	MrgX1 agonist
O=C(/C=C/c1ccc(Cl)cc1)Nc1ccc(CN2CCOCC2)cc1	i	-1.2	i	i	i	i
CCCCn1c(N)c(N(CCOC)C(=O)COC(=O)COc2cc(C)c(Cl)cc2C(C)C)c(=O)[nH]c1=O	i	/	i	i	i	i
CC(=O)N1N=C(c2ccncc2)CC1c1ccccc1O (centres undefined)	i	-0.24	i	-7.5*	i	i
O=C(/C=C/c1c(F)cccc1Cl)NCc1ccco1	i	-0.11	i	-4.5*	i	i
COc1cc(S(=O)(=O)Nc2ccc(C)cc2)ccc1N=Cc1c(C)c(C#N)c(=O)n(C)c1O	-8.6*	-0.68	i	i	i	i
Cc1cccc(N(C)c2cc(C)nc3ncnn23)c1	i	-1.2	i	i	i	i
COc1ccc(O)c(/C=N/Nc2nc(Nc3ccccc3)nc(-n3nc(C)cc3C)n2)c1	-8.5*	0.13	i	i	i	i
CSc1nc(SCC(=O)O)c2sc3nc(-c4ccccc4)c4c(c3c2n1)CCC4	i	6.1*	/	/	i	/
COc1cc(NC(=O)COC(=O)c2ccccc2SCC(=O)N2CCCC2)cc(OC)c1	i	/	i	i	i	i
O=C(O)C/C(=C\c1ccc2c(c1)OCO2)c1nc2ccccc2s1	i	/	i	i	i	i
Cc1nc2c(C(=O)NCc3ccc4c(c3)OCO4)c[nH]n2c(=O)c1Cl	i	-0.8	i	i	i	i
COc1ccc(C2=CSC3=NCCN23)cc1OC	i	/	i	i	i	i
C(#Cc1ccccc1)C[N+]1(CC#Cc2ccccc2)CCCCC1	-8.6*	1	i	i	i	i
Cc1ccc2nc(C)/c(=N\O)c(C)nc2c1	i	0.28	10*	i	i	i
O=C(NC12CC3CC(CC(C3)C1)C2)c1ccc(-c2ccc(Cl)cc2)o1	i	0.41	i	i	i	i
CCN(C(=O)c1cn(C)c(=O)c2ccccc12)c1ccccc1F	i	/	i	i	i	i
COc1ccc(-c2cn(-c3ccc(OC)cc3)c3[n+]2-c2ccccc2CC3)cc1	i	-1.7	i	-7.9*	i	i
O=C(COC(=O)c1ccc(-c2ccc([N+](=O)[O-])cc2)o1)NC(=O)NC12CC3CC(CC(C3)C1)C2	i	0.4	i	i	i	i
